Measured values from ChEMBL document CHEMBL4043093, “2-Oxo-3, 4-dihydropyrimido[4, 5-d]pyrimidinyl derivatives as new irreversible pan fibroblast growth factor receptor (FGFR) inhibitors” (Eur J Med Chem, 2017).

Assays:
[1] = target: Tyrosine-protein kinase ABL2 (Homo sapiens) (UniProt P42684); experiment: Inhibition of wild-type human ABL2 (A248 to G542 residues) expressed in Escherichia coli BL21 assessed as residual activity at 1000 nM after 30 mins by Kinomescan method relative to control
Outline: (§1)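 Single-point screen at a fixed 1 µM, run within a 456-kinase DiscoveRx KINOMEscan panel. Each kinase's read-out is Percent Control, i.e. signal relative to a control without compound. Hits were scored by a Percent Control < 35 cut-off, and an S(35) selectivity score was calculated across the non-mutant kinases.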

[2] = target: Serine/threonine-protein kinase B-raf (Homo sapiens) (UniProt P15056); experiment: Inhibition of wild-type human partial length BRAF (S429 to E741 residues) expressed in HEK293 cells assessed as residual activity at 1000 nM after 30 mins by Kinomescan method relative to control; type: cell-based
[3] = target: Protein-tyrosine kinase 6 (Homo sapiens) (UniProt Q13882); experiment: Inhibition of wild-type human partial length BRK (L166 to T451 residues) expressed in Escherichia coli BL21 assessed as residual activity at 1000 nM after 30 mins by Kinomescan method relative to control
[4] = target: Tyrosine-protein kinase BTK (Homo sapiens) (UniProt Q06187); experiment: Inhibition of wild-type human full length BTK (M1 to S659 residues) expressed in HEK293 cells assessed as residual activity at 1000 nM after 30 mins by Kinomescan method relative to control; type: cell-based; outline: as §1
[5] = target: Cyclin-dependent kinase 11A (Homo sapiens) (UniProt Q9UQ88); experiment: Inhibition of wild-type human partial length CDC2L2 (D391 to K730 residues) expressed in Escherichia coli BL21 assessed as residual activity at 1000 nM after 30 mins by Kinomescan method relative to control
[6] = target: Serine/threonine-protein kinase DCLK1 (Homo sapiens) (UniProt O15075); experiment: Inhibition of wild-type human partial length DCAMKL1 (L270 to A662 residues) expressed in HEK293 cells assessed as residual activity at 1000 nM after 30 mins by Kinomescan method relative to control; type: cell-based
[7] = target: Serine/threonine-protein kinase 17B (Homo sapiens) (UniProt O94768); experiment: Inhibition of wild-type human full length DRAK2 (M1 to C372 residues) expressed in Escherichia coli BL21 assessed as residual activity at 1000 nM after 30 mins by Kinomescan method relative to control
Outline: (§2)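 Single-concentration screen at 1 µM across a 456-kinase KINOMEscan panel. The read-out is Percent Control for each kinase.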

[8] = tested on: Epidermal growth factor receptor (Homo sapiens), P00533 [L858R]; experiment: Inhibition of human partial length EGFR L858R mutant (R669 to V1011 residues) expressed in Escherichia coli BL21 assessed as residual activity at 1000 nM after 30 mins by Kinomescan method relative to control
Outline: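 KINOMEscan binding panel of 456 kinases, with the test compound at a single concentration of 1 µM. Read-out is Percent Control.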

[9] = target: Ephrin type-A receptor 2 (Homo sapiens) (UniProt P29317); experiment: Inhibition of wild-type human partial length EPHA2 (T593 to V891 residues) expressed in Escherichia coli BL21 assessed as residual activity at 1000 nM after 30 mins by Kinomescan method relative to control
[10] = target: Ephrin type-A receptor 4 (Homo sapiens) (UniProt P54764); experiment: Inhibition of wild-type human partial length EPHA4 (T601 to R897 residues) expressed in Escherichia coli BL21 assessed as residual activity at 1000 nM after 30 mins by Kinomescan method relative to control
[11] = target: Glycogen synthase kinase-3 alpha (Homo sapiens) (UniProt P49840); experiment: Inhibition of wild-type human full length GSK3A (M1 to S483 residues) expressed in Escherichia coli BL21 assessed as residual activity at 1000 nM after 30 mins by Kinomescan method relative to control; outline: as §2
[12] = target: Mitogen-activated protein kinase kinase kinase kinase 2 (Homo sapiens) (UniProt Q12851); experiment: Inhibition of wild-type human partial length MAP4K2 (M1 to G318 residues) expressed in HEK293 cells assessed as residual activity at 1000 nM after 30 mins by Kinomescan method relative to control; type: cell-based
[13] = target: Hepatocyte growth factor receptor (Homo sapiens) (UniProt P08581); experiment: Inhibition of wild-type human partial length MET (D1010 to S1367 residues) expressed in Escherichia coli BL21 assessed as residual activity at 1000 nM after 30 mins by Kinomescan method relative to control
[14] = target: Mitogen-activated protein kinase kinase kinase 10 (Homo sapiens) (UniProt Q02779); experiment: Inhibition of wild-type human partial length MLK2 (V52 to W380 residues) expressed in Escherichia coli BL21 assessed as residual activity at 1000 nM after 30 mins by Kinomescan method relative to control
[15] = target: Mitogen-activated protein kinase 11 (Homo sapiens) (UniProt Q15759); experiment: Inhibition of wild-type human full length p38-beta (M1 to Q364 residues) expressed in Escherichia coli BL21 assessed as residual activity at 1000 nM after 30 mins by Kinomescan method relative to control
[16] = target: Phosphatidylinositol 4,5-bisphosphate 3-kinase catalytic subunit beta isoform (Homo sapiens) (UniProt P42338); experiment: Inhibition of wild-type human partial length PIK3CB (P118 to S1070 residues) expressed in HEK293 cells assessed as residual activity at 1000 nM after 30 mins by Kinomescan method relative to control; type: cell-based
[17] = tested on: Mycobacterium tuberculosis; experiment: Inhibition of wild-type Mycobacterium tuberculosis partial length PKNB (M1 to G279 residues) expressed in HEK293 cells assessed as residual activity at 1000 nM after 30 mins by Kinomescan method relative to control; type: cell-based; outline: as §1
[18] = target: Serine/threonine-protein kinase RIO2 (Homo sapiens) (UniProt Q9BVS4); experiment: Inhibition of wild-type human partial length RIOK2 (M1 to D313 residues) expressed in HEK293 cells assessed as residual activity at 1000 nM after 30 mins by Kinomescan method relative to control; type: cell-based
[19] = target: Ribosomal protein S6 kinase alpha-1 (Homo sapiens) (UniProt Q15418); experiment: Inhibition of wild-type human partial length C-terminal RSK1 kinase domain 2 (P360 to L681 residues) expressed in Escherichia coli BL21 assessed as residual activity at 1000 nM after 30 mins by Kinomescan method relative to control
[20] = target: Ribosomal protein S6 kinase beta-1 (Homo sapiens) (UniProt P23443); experiment: Inhibition of wild-type human partial length S6K1 (M1 to S421 residues) expressed in HEK293 cells assessed as residual activity at 1000 nM after 30 mins by Kinomescan method relative to control; type: cell-based
[21] = target: Serine/threonine-protein kinase SIK1 (Homo sapiens) (UniProt P57059); experiment: Inhibition of wild-type human partial length SIK (M1 to Y304 residues) expressed in Escherichia coli BL21 assessed as residual activity at 1000 nM after 30 mins by Kinomescan method relative to control

Chain of Phosphatidylinositol 4,5-bisphosphate 3-kinase catalytic subunit beta isoform (Homo sapiens) (P42338 whole entry, looked up, the tested form may be a part, canonical isoform): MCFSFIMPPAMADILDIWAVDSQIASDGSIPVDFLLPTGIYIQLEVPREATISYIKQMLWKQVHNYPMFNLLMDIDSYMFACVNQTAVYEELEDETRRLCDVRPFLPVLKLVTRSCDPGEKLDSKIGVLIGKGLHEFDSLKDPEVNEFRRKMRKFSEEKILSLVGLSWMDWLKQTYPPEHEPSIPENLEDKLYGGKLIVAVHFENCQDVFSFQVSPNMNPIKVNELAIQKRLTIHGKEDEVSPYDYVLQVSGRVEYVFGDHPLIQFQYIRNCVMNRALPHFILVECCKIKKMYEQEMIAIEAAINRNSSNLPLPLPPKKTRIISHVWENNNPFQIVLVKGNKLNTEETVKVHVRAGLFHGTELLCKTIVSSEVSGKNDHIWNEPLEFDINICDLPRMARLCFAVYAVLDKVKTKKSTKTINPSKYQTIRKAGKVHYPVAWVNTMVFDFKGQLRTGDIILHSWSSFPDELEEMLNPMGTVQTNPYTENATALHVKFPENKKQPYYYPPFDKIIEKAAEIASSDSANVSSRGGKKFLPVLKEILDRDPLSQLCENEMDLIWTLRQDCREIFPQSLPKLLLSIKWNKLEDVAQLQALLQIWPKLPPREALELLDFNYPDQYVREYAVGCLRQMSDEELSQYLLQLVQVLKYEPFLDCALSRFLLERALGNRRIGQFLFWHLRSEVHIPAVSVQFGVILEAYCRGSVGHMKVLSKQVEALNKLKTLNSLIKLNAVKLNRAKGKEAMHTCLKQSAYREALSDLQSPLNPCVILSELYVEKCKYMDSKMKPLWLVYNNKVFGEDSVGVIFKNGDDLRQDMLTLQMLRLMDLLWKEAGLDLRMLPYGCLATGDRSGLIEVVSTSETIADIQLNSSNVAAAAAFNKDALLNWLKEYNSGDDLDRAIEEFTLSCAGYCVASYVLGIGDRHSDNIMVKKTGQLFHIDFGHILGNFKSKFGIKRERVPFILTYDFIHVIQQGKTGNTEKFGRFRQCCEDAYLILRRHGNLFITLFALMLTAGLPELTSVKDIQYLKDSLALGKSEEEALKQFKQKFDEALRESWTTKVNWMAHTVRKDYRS
Chain of Hepatocyte growth factor receptor (Homo sapiens) (P08581 whole entry, the tested form may be a part): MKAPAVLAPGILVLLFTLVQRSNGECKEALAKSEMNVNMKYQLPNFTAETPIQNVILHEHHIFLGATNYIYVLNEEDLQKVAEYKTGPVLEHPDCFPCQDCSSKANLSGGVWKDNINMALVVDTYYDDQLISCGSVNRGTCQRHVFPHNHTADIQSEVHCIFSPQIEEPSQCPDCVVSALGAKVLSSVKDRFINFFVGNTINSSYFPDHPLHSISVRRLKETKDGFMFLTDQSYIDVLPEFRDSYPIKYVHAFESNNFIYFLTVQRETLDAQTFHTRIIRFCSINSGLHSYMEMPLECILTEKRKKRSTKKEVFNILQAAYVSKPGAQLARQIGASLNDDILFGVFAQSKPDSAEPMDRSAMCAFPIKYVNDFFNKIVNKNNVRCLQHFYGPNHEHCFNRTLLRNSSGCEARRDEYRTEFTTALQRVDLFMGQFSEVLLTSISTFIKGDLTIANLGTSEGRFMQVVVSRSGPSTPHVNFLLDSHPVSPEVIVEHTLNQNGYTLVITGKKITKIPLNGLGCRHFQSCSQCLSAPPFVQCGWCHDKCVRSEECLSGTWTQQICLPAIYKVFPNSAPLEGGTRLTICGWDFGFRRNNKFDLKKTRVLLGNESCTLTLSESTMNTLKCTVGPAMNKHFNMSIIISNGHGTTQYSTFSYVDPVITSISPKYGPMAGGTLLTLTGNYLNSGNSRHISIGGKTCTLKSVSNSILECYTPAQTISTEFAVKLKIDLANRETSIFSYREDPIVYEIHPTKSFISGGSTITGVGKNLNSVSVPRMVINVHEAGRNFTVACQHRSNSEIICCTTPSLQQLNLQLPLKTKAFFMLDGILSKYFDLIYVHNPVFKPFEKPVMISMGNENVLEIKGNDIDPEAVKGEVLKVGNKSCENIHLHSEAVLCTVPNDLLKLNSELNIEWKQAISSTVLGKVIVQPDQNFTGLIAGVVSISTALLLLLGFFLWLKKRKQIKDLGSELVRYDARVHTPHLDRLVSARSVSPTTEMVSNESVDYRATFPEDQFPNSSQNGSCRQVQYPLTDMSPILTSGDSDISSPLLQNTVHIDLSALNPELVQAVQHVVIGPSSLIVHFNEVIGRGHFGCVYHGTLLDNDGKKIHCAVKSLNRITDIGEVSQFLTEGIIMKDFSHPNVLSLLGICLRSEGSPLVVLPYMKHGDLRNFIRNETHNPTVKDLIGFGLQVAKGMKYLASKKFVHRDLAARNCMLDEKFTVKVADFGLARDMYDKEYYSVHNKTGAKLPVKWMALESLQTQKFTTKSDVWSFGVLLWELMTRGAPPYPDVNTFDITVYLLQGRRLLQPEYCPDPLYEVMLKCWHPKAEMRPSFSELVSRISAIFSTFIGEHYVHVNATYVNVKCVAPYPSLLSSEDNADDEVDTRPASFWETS
Chain of Mitogen-activated protein kinase kinase kinase kinase 2 (Homo sapiens) (Q12851 whole entry, the tested form may be a part): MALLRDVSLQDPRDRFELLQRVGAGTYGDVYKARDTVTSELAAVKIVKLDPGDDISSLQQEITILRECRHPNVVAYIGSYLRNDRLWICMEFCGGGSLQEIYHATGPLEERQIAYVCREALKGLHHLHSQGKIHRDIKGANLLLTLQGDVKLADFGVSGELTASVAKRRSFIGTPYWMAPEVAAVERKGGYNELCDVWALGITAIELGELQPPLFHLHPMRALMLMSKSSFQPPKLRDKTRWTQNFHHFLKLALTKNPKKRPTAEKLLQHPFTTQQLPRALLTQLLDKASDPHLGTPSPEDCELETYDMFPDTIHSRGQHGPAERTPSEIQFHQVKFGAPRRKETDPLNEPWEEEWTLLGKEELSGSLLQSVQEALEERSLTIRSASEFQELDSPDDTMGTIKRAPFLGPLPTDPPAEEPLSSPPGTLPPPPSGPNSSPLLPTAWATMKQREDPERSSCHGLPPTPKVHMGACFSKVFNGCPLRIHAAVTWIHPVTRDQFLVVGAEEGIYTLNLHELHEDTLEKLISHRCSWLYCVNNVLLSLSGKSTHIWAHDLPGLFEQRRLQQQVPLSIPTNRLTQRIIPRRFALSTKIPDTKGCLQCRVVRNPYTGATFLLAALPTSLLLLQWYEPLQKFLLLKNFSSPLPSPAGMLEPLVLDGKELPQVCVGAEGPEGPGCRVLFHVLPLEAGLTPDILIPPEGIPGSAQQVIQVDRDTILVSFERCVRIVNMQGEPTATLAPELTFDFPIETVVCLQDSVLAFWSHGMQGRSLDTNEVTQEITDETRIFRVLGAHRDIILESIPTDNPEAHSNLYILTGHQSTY
Chain of Ephrin type-A receptor 4 (Homo sapiens) (P54764 whole entry, the tested form may be a part): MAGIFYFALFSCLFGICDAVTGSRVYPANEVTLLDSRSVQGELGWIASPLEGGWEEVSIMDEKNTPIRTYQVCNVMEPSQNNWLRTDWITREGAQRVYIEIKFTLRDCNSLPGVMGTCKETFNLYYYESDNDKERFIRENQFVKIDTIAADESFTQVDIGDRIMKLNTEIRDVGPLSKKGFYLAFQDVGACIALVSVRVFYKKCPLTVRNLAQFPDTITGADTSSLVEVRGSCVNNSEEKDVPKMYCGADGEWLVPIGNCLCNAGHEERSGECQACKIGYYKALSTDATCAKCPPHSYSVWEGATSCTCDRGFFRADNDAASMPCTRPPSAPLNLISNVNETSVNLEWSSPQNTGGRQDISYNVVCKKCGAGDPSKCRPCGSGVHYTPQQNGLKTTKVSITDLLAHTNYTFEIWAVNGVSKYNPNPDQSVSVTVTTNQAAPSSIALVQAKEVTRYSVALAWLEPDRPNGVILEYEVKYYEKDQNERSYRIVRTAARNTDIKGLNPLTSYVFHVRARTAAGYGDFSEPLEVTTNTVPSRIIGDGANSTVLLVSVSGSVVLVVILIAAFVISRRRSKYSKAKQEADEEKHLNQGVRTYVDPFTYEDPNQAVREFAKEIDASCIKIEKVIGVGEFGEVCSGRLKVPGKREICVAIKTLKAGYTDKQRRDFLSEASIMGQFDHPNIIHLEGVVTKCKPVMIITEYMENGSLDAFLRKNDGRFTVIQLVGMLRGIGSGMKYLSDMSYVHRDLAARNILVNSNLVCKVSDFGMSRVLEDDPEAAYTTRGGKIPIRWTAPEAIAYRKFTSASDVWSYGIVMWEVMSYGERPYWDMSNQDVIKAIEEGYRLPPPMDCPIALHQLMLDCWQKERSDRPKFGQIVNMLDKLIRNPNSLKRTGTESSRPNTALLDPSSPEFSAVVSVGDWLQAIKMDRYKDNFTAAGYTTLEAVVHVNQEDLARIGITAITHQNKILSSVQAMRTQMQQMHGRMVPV
Chain of Ribosomal protein S6 kinase beta-1 (Homo sapiens) (P23443 whole entry, looked up, the tested form may be a part): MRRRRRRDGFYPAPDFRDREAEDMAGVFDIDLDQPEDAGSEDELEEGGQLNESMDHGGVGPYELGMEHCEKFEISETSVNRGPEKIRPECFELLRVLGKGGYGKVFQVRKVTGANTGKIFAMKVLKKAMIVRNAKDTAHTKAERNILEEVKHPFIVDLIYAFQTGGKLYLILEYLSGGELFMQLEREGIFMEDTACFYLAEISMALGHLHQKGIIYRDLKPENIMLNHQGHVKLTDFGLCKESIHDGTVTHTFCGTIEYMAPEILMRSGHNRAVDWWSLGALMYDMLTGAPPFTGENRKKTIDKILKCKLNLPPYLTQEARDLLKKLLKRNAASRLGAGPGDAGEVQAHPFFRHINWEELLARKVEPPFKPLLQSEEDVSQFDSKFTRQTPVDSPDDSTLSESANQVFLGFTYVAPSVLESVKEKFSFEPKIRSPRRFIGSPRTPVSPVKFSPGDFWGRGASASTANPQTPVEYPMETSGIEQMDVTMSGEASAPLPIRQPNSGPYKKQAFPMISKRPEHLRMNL

COc1cc(OC)c(Cl)c(N2Cc3cnc(Nc4ccc(F)cc4)nc3N(C3CCN(C(=O)/C=C/CN(C)C)CC3)C2=O)c1Cl gave an Activity [1] of 26%, an Activity [2] of 100% and an Activity [3] of 100%. The Activity [4] was 99%, the Activity [5] was 88% and the Activity [6] was 95%. The Activity [7] was 99%, the Activity [8] was 90% and the Activity [9] was 100%. The Activity [10] was 100%, the Activity [11] was 100% and the Activity [12] was 100%. The Activity [13] was 96%, the Activity [14] was 94% and the Activity [15] was 87%. For the same compound, the Activity [16] was 100%, the Activity [17] was 100% and the Activity [18] was 100%. For the same compound, the Activity [19] was 94%, the Activity [20] was 92% and the Activity [21] was 19%.
